From ChEMBL document CHEMBL1136788, “A novel antibacterial 8-chloroquinolone with a distorted orientation of the N1-(5-amino-2,4-difluorophenyl) group” (2003)
Converted amounts (≈) assume the structure as drawn.

Tests used:
Assay type in all cases: functional
Escherichia coli = experiment: Tested for in vitro antibacterial activity against Escherichia coli W9523
In short: (§1)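 Agar dilution per NCCLS. Twofold serial dilutions (128–0.002 μg/mL) were made in Mueller Hinton medium. Plates were inoculated with about 10^4 organisms and incubated at 37 °C for 18 h. MIC was the lowest concentration giving no visible growth.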

Streptococcus pneumoniae = experiment: Tested for in vitro antibacterial activity against Streptococcus pneumoniae W1466
In short: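 Agar dilution per NCCLS in Mueller Hinton medium supplemented with 10% horse blood. Twofold dilutions spanned 128–0.002 μg/mL. Inoculum was about 10^4 organisms, incubated at 37 °C for 18 h. MIC was the lowest concentration with no visible growth.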

[1] = In vitro antibacterial activity against Gram (-) bacteria
In short: (§2)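 Value is the geometric mean of MICs over a panel: 14 Gram (–) or 13 Gram (+) strains. MICs came from NCCLS agar dilution in Mueller Hinton medium (10% horse blood added for S. pneumoniae), with twofold dilutions from 128 to 0.002 μg/mL. Inoculum was about 10^4 organisms, at 37 °C for 18 h; endpoint was no visible growth.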

Staphylococcus aureus = experiment: Tested for in vitro antibacterial activity against methicillin resistant Staphylococcus aureus W9501
In short: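 Agar dilution per NCCLS standard method in Mueller Hinton medium; two-fold serial dilutions of test compound from 128 to 0.002 μg/mL. Plates inoculated with about 10^4 organisms, incubated 37 °C for 18 h. MIC read as lowest concentration giving no visible growth on the plate.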

[2] = Tested for in vitro antibacterial activity against Gram (+) bacteria; in short: as §2
Pseudomonas aeruginosa = experiment: Tested for in vitro antibacterial activity against Pseudomonas aeruginosa W348; in short: as §1

Row | SMILES | MIC (Escherichia coli) [µg/mL] | MIC (Streptococcus pneumoniae) [µg/mL] | GM-MIC [1] [µg/mL] | MIC (Staphylococcus aureus) [µg/mL] | GM-MIC [2] [µg/mL] | MIC (Pseudomonas aeruginosa) [µg/mL]
1 | O=C(O)c1cn(C2CC2)c2cc(N3CCNCC3)c(F)cc2c1=O [CIPROFLOXACIN] | 128 (≈ 386 µM) | 1 (≈ 3.02 µM) | 0.04 | 128 (≈ 386 µM) | 0.99 | –
2 | N[C@@H]1[C@H]2CN(c3nc4c(cc3F)c(=O)c(C(=O)O)cn4-c3ccc(F)cc3F)C[C@@H]12 [TROVAFLOXACIN] | > 128 | 0.25 (≈ 0.6 µM) | 0.3 | 128 (≈ 307 µM) | 0.29 | 16 (≈ 38.4 µM)
3 | Nc1cc(-n2cc(C(=O)O)c(=O)c3cc(F)c(N4CC[C@H](N)C4)nc32)c(F)c(F)c1F | – | – | 1.81 | – | 3.22 | –
4 | Nc1cc(-n2cc(C(=O)O)c(=O)c3cc(F)c(N4CC(N)C4)c(F)c32)c(F)cc1F | – | – | 0.08 | – | 0.42 | –
5 | Nc1cc(-n2cc(C(=O)O)c(=O)c3cc(F)c(N4CC(N)C4)cc32)c(F)cc1F | – | – | 0.12 | – | 0.49 | –
6 | Nc1cc(-n2cc(C(=O)O)c(=O)c3cc(F)c(N4CC[C@H](N)C4)nc32)ccc1F | – | – | 0.14 | – | 0.45 | –
7 | CNC1CN(c2c(F)cc3c(=O)c(C(=O)O)cn(-c4cc(N)c(F)cc4F)c3c2Cl)C1 | – | – | 0.04 | – | 0.08 | –
8 | Nc1cc(-n2cc(C(=O)O)c(=O)c3cc(F)c(N4CCNCC4)nc32)c(F)cc1F | – | – | 1.72 | – | 5.81 | –
9 | NC1CCN(c2nc3c(cc2F)c(=O)c(C(=O)O)cn3-c2ccc(F)cc2F)C1 (configuration not stated) [TOSUFLOXACIN] | – | – | 0.12 | – | 0.44 | –
10 | Nc1cc(-n2cc(C(=O)O)c(=O)c3cc(F)c(N4CC(N)C4)nc32)c(F)cc1F | – | – | 0.15 | – | 0.65 | –
11 | Nc1cc(-n2cc(C(=O)O)c(=O)c3cc(F)c(N4CCNCC4)c(F)c32)c(F)cc1F | – | – | 0.39 | – | 2.6 | –
12 | Nc1cc(-n2cc(C(=O)O)c(=O)c3cc(F)c(N4CC[C@H](N)C4)nc32)c(F)cc1F | – | – | 0.1 | – | 0.26 | –
13 | CCNC1CN(c2c(F)cc3c(=O)c(C(=O)O)cn(-c4cc(N)c(F)cc4F)c3c2Cl)C1 | – | – | 0.08 | – | 0.12 | –
14 | Nc1cc(-n2cc(C(=O)O)c(=O)c3cc(F)c(N4CC[C@H](N)C4)cc32)c(F)cc1F | – | – | 0.14 | – | 0.22 | –
15 | Nc1c(F)ccc(-n2cc(C(=O)O)c(=O)c3cc(F)c(N4CC[C@H](N)C4)nc32)c1F | – | – | 0.32 | – | 1.61 | –
16 | CC1(N)CN(c2c(F)cc3c(=O)c(C(=O)O)cn(-c4cc(N)c(F)cc4F)c3c2Cl)C1 | – | – | 0.06 | – | 0.1 | –
17 | Nc1cc(-n2cc(C(=O)O)c(=O)c3cc(F)c(N4CC[C@H](N)C4)c(Cl)c32)c(F)cc1F | – | – | 1.21 | – | 1.16 | –
18 | NC1CN(c2c(F)cc3c(=O)c(C(=O)O)cn(-c4ccc(F)cc4F)c3c2Cl)C1 | 32 (≈ 75.5 µM) | 0.03 (≈ 0.0708 µM) | 0.06 | 8 (≈ 18.9 µM) | 0.13 | 16 (≈ 37.8 µM)
19 | Nc1cc(-n2cc(C(=O)O)c(=O)c3cc(F)c(N4CCNCC4)cc32)c(F)cc1F | – | – | 0.15 | – | 1.05 | –
20 | Nc1ccc(F)c(-n2cc(C(=O)O)c(=O)c3cc(F)c(N4CC[C@H](N)C4)nc32)c1 | – | – | 0.86 | – | 1.99 | –
21 | Nc1cc(-n2cc(C(=O)O)c(=O)c3cc(F)c(N4CC(N)C4)c(Cl)c32)c(F)cc1F | 1 (≈ 2.28 µM) | 0.008 (≈ 0.0182 µM) | 0.03 | 1 (≈ 2.28 µM) | 0.07 | 1 (≈ 2.28 µM)
22 | Cc1c(N2CC(N)C2)c(F)cc2c(=O)c(C(=O)O)cn(-c3cc(N)c(F)cc3F)c12 | – | – | 0.03 | – | 0.09 | –
23 | Nc1cc(-n2cc(C(=O)O)c(=O)c3cc(F)c(N4CC[C@H](N)C4)c(F)c32)c(F)cc1F | – | – | 0.22 | – | 0.34 | –
24 | CN(C)C1CN(c2c(F)cc3c(=O)c(C(=O)O)cn(-c4cc(N)c(F)cc4F)c3c2Cl)C1 | – | – | 0.22 | – | 0.12 | –
25 | Nc1cc(-n2cc(C(=O)O)c(=O)c3cc(F)c(N4CCNCC4)c(Cl)c32)c(F)cc1F | – | – | 0.52 | – | 1.61 | –
26 | Nc1cc(-n2cc(C(=O)O)c(=O)c3cc(F)c(N4CC(N)C4)c(Br)c32)c(F)cc1F | – | – | 0.04 | – | 0.07 | –
